Data published in ChEMBL document CHEMBL2016554, “Synthesis, biological evaluation and molecular docking studies of 1,3,4-oxadiazole derivatives as potential immunosuppressive agents” (Bioorg Med Chem, 2012).
pIC50: −log10 of the molar value.

What was measured:
[1] = Immunosuppressive activity in BALB/c mouse lymph node cells assessed as inhibition of concanavalin A-stimulated cell proliferation at 1 uM administered 24 hrs post concanavalin A stimulation and measured 72 hrs after compound dosing by MTT assay; format: functional
Method in brief: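 BALB/c mouse lymph node cells, 5 × 10^5 per well, stimulated with 5 µg/mL ConA for 24 h, then left untreated or given compound at 1 µM for 72 h. MTT added 4 h before the end, formazan dissolved in DMSO, OD570 read. Inhibition = (control OD570 − compound OD570)/control OD570 × 100, with untreated cells as control. Values are means of three experiments.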

[2] = Cytotoxicity against BALB/c mouse lymph node cells at 10 uM after 24 hrs MTT assay
[3] = Inhibition of N-terminal His-tagged bovine PI3Kgamma expressed in Sf21 cells using L-alpha-phosphatidylinositol substrate by TLC based phosphor imaging; set-up: species or system Bos taurus
[4] = biological target: T1, Phosphatidylinositol 4,5-bisphosphate 3-kinase catalytic subunit delta isoform (Homo sapiens, UniProt O00329); assay: Inhibition of PI3Kdelta expressed in cells co-expressing N-terminal His-tagged human p85a using L-alpha-phosphatidylinositol substrate by TLC based phosphor imaging; format: cell-based
T1 sequence (O00329 whole entry): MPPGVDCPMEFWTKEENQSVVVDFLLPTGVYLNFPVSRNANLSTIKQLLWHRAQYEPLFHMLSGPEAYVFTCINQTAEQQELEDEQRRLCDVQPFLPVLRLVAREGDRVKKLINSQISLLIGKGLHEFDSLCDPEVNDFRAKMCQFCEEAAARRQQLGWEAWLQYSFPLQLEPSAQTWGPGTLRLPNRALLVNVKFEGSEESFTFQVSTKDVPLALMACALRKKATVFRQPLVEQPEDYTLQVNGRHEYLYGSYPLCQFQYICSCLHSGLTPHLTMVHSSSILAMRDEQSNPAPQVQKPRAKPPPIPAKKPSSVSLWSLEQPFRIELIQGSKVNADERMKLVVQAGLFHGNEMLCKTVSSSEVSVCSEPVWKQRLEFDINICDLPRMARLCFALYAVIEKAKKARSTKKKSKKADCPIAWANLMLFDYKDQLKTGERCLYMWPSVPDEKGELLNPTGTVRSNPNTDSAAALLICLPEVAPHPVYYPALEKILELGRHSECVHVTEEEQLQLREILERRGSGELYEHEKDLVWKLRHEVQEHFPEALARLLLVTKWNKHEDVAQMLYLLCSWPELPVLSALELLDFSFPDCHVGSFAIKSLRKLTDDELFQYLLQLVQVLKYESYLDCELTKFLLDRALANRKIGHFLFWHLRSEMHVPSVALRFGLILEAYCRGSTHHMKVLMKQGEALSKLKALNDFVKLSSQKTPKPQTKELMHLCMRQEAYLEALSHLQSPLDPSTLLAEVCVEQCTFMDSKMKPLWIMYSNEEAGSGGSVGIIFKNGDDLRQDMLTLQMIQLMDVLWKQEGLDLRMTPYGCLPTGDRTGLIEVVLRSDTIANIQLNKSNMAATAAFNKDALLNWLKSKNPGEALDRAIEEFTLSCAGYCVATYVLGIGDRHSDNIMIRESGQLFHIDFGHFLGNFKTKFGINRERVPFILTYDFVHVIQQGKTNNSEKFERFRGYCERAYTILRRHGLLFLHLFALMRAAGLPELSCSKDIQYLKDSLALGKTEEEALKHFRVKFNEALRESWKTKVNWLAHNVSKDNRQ

[5] = biological target: Phosphatidylinositol 4,5-bisphosphate 3-kinase catalytic subunit beta isoform (Homo sapiens, UniProt P42338); assay: Inhibition of human wild type PI3Kbeta expressed in Sf21 cells co-expressing N-terminal His-tagged human p85a using L-alpha-phosphatidylinositol substrate by TLC based phosphor imaging
[6] = biological target: Phosphatidylinositol 4,5-bisphosphate 3-kinase catalytic subunit alpha isoform (Mus musculus, UniProt P42337); assay: Inhibition of mouse wild type PI3Kalpha expressed in Sf21 cells co-expressing N-terminal His-tagged human p85a using L-alpha-phosphatidylinositol substrate by TLC based phosphor imaging
[7] = Induction of apoptosis in BALB/c mouse concanavalin A-stimulated lymph node cells assessed as late apoptotic cells at 16 uM administered 24 hrs post concanavalin A stimulation and measured 24 hrs after by Annexin-V-FITC/propidium iodide staining based flow cytometry (reference value: 17.49 %); format: functional
[8] = Induction of apoptosis in BALB/c mouse concanavalin A-stimulated lymph node cells assessed as early apoptotic cells at 16 uM administered 24 hrs post concanavalin A stimulation and measured 24 hrs after by Annexin-V-FITC/propidium iodide staining based flow cytometry (reference value: 4.52 %); format: functional
[9] = Induction of apoptosis in BALB/c mouse concanavalin A-stimulated lymph node cells assessed as early apoptotic cells at 4 uM administered 24 hrs post concanavalin A stimulation and measured 24 hrs after by Annexin-V-FITC/propidium iodide staining based flow cytometry (reference value: 4.52 %); format: functional
[10] = Induction of apoptosis in BALB/c mouse concanavalin A-stimulated lymph node cells assessed as late apoptotic cells at 1 uM administered 24 hrs post concanavalin A stimulation and measured 24 hrs after by Annexin-V-FITC/propidium iodide staining based flow cytometry (reference value: 17.49 %); format: functional
Mus musculus = assay: Induction of apoptosis in BALB/c mouse concanavalin A-stimulated lymph node cells assessed as late apoptotic cells administered 24 hrs post concanavalin A stimulation and measured 24 hrs after by Annexin-V-FITC/propidium iodide staining based flow cytometry; format: functional
[11] = Induction of apoptosis in BALB/c mouse concanavalin A-stimulated lymph node cells assessed as late apoptotic cells at 4 uM administered 24 hrs post concanavalin A stimulation and measured 24 hrs after by Annexin-V-FITC/propidium iodide staining based flow cytometry (reference value: 17.49 %); format: functional
[12] = Induction of apoptosis in BALB/c mouse concanavalin A-stimulated lymph node cells assessed as early apoptotic cells at 1 uM administered 24 hrs post concanavalin A stimulation and measured 24 hrs after by Annexin-V-FITC/propidium iodide staining based flow cytometry (reference value: 4.52 %); format: functional

Phosphatidylinositol 4,5-bisphosphate 3-kinase catalytic subunit beta isoform, sequence (P42338 whole entry, canonical isoform): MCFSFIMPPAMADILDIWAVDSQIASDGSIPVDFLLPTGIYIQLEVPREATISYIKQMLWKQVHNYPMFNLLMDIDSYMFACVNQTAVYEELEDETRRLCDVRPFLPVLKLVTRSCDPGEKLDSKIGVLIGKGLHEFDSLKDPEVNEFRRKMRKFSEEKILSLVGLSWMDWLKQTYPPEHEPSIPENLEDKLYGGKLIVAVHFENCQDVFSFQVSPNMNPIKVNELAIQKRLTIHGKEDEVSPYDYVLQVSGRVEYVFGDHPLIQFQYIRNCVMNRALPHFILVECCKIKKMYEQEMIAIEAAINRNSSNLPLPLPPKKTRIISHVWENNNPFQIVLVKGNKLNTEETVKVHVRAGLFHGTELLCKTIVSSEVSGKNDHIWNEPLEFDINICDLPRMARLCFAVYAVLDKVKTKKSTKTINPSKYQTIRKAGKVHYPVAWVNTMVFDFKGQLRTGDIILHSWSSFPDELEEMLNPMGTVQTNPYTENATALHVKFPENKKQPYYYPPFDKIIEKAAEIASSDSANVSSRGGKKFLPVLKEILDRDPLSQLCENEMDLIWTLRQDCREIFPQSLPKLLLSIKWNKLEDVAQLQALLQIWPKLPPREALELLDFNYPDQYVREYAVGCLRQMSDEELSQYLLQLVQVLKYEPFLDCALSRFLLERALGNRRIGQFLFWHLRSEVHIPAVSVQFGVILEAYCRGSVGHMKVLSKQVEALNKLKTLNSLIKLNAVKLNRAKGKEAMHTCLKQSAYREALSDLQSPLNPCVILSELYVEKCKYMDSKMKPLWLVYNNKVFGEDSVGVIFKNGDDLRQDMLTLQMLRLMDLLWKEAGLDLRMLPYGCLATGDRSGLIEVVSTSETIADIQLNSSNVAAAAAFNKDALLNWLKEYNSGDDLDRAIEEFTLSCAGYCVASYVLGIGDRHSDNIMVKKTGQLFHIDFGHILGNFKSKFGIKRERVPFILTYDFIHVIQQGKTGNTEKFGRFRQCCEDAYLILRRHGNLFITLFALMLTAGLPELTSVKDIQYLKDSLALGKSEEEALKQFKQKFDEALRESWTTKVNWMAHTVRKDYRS
Phosphatidylinositol 4,5-bisphosphate 3-kinase catalytic subunit alpha isoform, sequence (P42337 whole entry, canonical isoform): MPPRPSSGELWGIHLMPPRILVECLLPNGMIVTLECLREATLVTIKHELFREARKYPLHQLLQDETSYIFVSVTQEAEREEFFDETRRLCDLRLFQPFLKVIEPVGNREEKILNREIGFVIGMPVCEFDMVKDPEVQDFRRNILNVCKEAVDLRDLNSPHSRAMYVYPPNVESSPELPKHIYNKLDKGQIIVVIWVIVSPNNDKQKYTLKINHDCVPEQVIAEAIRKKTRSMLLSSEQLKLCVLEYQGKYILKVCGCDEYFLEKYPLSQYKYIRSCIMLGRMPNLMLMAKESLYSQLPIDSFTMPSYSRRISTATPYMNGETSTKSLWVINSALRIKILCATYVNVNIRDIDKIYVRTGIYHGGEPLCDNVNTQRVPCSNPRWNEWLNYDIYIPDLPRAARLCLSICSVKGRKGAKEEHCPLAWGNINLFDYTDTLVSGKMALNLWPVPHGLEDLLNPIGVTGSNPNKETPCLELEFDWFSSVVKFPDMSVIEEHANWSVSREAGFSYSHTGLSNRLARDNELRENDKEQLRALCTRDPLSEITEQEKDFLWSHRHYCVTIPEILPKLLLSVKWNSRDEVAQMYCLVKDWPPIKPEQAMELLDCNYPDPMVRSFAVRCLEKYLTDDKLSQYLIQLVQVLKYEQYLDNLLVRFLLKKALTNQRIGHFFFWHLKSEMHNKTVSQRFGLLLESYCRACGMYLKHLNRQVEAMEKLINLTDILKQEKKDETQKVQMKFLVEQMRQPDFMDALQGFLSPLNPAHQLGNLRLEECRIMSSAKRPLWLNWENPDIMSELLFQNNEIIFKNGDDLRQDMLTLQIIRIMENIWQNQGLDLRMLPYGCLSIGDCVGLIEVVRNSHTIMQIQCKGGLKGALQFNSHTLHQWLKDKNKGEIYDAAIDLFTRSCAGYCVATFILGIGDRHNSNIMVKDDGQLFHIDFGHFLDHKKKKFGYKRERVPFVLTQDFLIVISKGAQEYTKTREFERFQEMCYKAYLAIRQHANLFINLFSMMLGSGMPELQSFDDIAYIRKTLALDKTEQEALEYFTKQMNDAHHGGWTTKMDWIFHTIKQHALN

With Cc1ccc(-c2nnc(SCc3cccc(Cl)c3)o2)c(O)c1 the “inhibition (INH)” value [1] was -0.72% and the OD [2] was 0.7.
In the case of COc1cccc(CSc2nnc(-c3ccc(OC)cc3O)o2)c1, the “inhibition (INH)” value [1] was 11.06% and the OD [2] was 0.71.
With Cc1ccc(CSc2nnc(-c3ccc(C)cc3O)o2)cc1 the “inhibition (INH)” value [1] was 11.42% and the OD [2] was 0.65.
For COc1ccc(-c2nnc(SCc3ccc(C)cc3)o2)c(O)c1, the “inhibition (INH)” value [1] was 6.29% and the OD [2] was 0.9.
In the case of COc1ccc(-c2nnc(SCc3cccc(Cl)c3)o2)c(O)c1, the “inhibition (INH)” value [1] was 22.03%, the pIC50 [3] was 5.73 and the pIC50 [4] was under 4.00. The pIC50 [5] was 4.36, the OD [2] was 0.9 and the pIC50 [6] was 4.81.
With COc1ccc(-c2nnc(SCc3ccc(F)cc3)o2)c(O)c1 the “inhibition (INH)” value [1] was 29.32%, the pIC50 [3] was 6.01 and the pIC50 [4] was 4.94. The pIC50 [5] was under 4.00, the OD [2] was 0.87 and the pIC50 [6] was 4.51.
In the case of Cc1ccc(-c2nnc(SCc3ccccc3Cl)o2)c(O)c1, the “inhibition (INH)” value [1] was 8.99% and the OD [2] was 0.79.
With COc1cccc(CSc2nnc(-c3ccc(C)cc3O)o2)c1 the “inhibition (INH)” value [1] was 20.59%, the pIC50 [3] was 5.59 and the pIC50 [4] was under 4.00. It also gave a pIC50 [5] of 4.87, an OD [2] of 0.87 and a pIC50 [6] of 5.71.
With COc1ccc(CSc2nnc(-c3ccc(OC)cc3O)o2)cc1 the “inhibition (INH)” value [1] was 11.33% and the OD [2] was 0.75.
In the case of COc1ccc(-c2nnc(SCc3ccccc3[N+](=O)[O-])o2)c(O)c1, the “inhibition (INH)” value [1] was 3.96% and the OD [2] was 0.91.
In the case of COc1ccc(-c2nnc(SCc3ccccc3Cl)o2)c(O)c1, the “inhibition (INH)” value [1] was 17.36% and the OD [2] was 0.89.
For C/C=C/C[C@@H](C)[C@@H](O)[C@H]1C(=O)N[C@@H](CC)C(=O)N(C)CC(=O)N(C)[C@@H](CC(C)C)C(=O)N[C@@H](C(C)C)C(=O)N(C)[C@@H](CC(C)C)C(=O)N[C@@H](C)C(=O)N[C@H](C)C(=O)N(C)[C@@H](CC(C)C)C(=O)N(C)[C@@H](CC(C)C)C(=O)N(C)[C@@H](C(C)C)C(=O)N1C [CYCLOSPORINE], the “inhibition (INH)” value [1] was 69.77%.
Compound O=c1cc(N2CCOCC2)oc2c(-c3ccccc3)cccc12 [LY-294002] has a pIC50 [4] of 6.24.
For Cc1ccc(-c2nnc(SCc3ccccc3)o2)c(O)c1, the “inhibition (INH)” value [1] was 9.08% and the OD [2] was 0.86.
In the case of COc1ccc(-c2nnc(SCc3cccc([N+](=O)[O-])c3)o2)c(O)c1, the “inhibition (INH)” value [1] was 19.33%, the pIC50 [3] was 5.61 and the pIC50 [4] was 4.53. The pIC50 [5] was under 4.00, the OD [2] was 0.86 and the pIC50 [6] was 4.75.
With COc1ccc(-c2nnc(SCc3ccc(Cl)cc3)o2)c(O)c1 the “inhibition (INH)” value [1] was 11.96% and the OD [2] was 0.87.
For Cc1ccc(C(=O)O)c(O)c1, the “inhibition (INH)” value [1] was 3.52%.
In the case of Cc1ccc(-c2nnc(SCc3ccccc3F)o2)c(O)c1, the “inhibition (INH)” value [1] was -6.92% and the OD [2] was 0.82.
With COc1ccc(-c2nnc(SCc3cccc(C)c3)o2)c(O)c1 the “inhibition (INH)” value [1] was 16.28% and the OD [2] was 1.12.
In the case of Cc1ccc(-c2nnc(SCc3cccc([N+](=O)[O-])c3)o2)c(O)c1, the “inhibition (INH)” value [1] was -4.36% and the OD [2] was 0.81.
In the case of Cc1ccc(-c2nnc(SCc3ccc(F)cc3)o2)c(O)c1, the “inhibition (INH)” value [1] was 4.5% and the OD [2] was 0.82.
With COc1ccc(-c2nnc(SCc3ccccc3F)o2)c(O)c1 the “inhibition (INH)” value [1] was 34.35%, the pIC50 [3] was 6.23 and the pIC50 [4] was 4.72. It also gave a pIC50 [5] of 4.29, an OD [2] of 0.79 and a pIC50 [6] of 4.47.
With COc1ccc(C(=O)O)c(O)c1 [4-METHOXYSALICYLIC ACID] the “inhibition (INH)” value [1] was 7.34%.
In the case of Cc1cccc(CSc2nnc(-c3ccc(C)cc3O)o2)c1, the “inhibition (INH)” value [1] was 5.22% and the OD [2] was 0.8.
In the case of Cc1ccc(-c2nnc(SCc3ccccc3[N+](=O)[O-])o2)c(O)c1, the “inhibition (INH)” value [1] was 11.42% and the OD [2] was 0.74.
With Cc1ccc(-c2nnc(SCc3ccc([N+](=O)[O-])cc3)o2)c(O)c1 the Activity [7] was 96.35%, the Activity [8] was 2.16% and the Activity [9] was 6.69%. The “inhibition (INH)” value [1] was 38.76%, the pIC50 [3] was 6.51 and the Activity [10] was 26.59%. The Activity (Mus musculus) was “Dose-dependent effect”, the Activity [11] was 27.4% and the pIC50 [4] was 4.59. The pIC50 [5] was under 4.00, the OD [2] was 0.89 and the Activity [12] was 6.26%. The pIC50 [6] was 4.26.
For COc1ccc(-c2nnc(SCc3ccc([N+](=O)[O-])cc3)o2)c(O)c1, the “inhibition (INH)” value [1] was 14.39% and the OD [2] was 0.83.
For COc1ccc(-c2nnc(SCc3ccccc3)o2)c(O)c1, the “inhibition (INH)” value [1] was 4.5% and the OD [2] was 0.81.
For Cc1ccc(-c2nnc(SCc3ccc(Cl)cc3)o2)c(O)c1, the “inhibition (INH)” value [1] was 13.4% and the OD [2] was 0.75.
For COc1ccc(CSc2nnc(-c3ccc(C)cc3O)o2)cc1, the “inhibition (INH)” value [1] was 13.67% and the OD [2] was 0.83.
